Assay outcomes as filed in PubChem BioAssay.
NR2E3 ag-1 – inhibitors of NR2E3-RetCOR corepressor binding, primary screen, NR2E3 agonist project, biochemical, TR-FRET, GST-NR2E3, biotin-RetCOR; Photoreceptor-specific nuclear receptor (Homo sapiens), Q9Y5X4; 1536-well; inhibition of corepressor binding, % at 4.78 µM; 0.12% of 320,000 active; AID 2300, 2010;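 active means percent inhibition above the cutoff of mean plus 3 SD of all tested compounds, set per screening campaign, cut at about 20% in these data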;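 further: 0% = DMSO wells and 100% = biotin wells as full block of FRET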
Target sequence (Q9Y5X4 whole entry, looked up): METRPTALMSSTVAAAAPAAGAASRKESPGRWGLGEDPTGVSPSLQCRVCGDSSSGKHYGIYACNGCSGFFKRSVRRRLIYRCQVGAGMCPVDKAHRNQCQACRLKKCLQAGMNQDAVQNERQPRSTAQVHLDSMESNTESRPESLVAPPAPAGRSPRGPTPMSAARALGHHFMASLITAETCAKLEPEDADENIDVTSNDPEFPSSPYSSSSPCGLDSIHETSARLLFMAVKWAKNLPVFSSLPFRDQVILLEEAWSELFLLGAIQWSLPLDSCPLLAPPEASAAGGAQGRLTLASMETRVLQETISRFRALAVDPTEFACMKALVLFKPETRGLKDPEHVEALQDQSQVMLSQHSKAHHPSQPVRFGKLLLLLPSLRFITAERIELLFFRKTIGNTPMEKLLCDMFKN
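Material: NR2E3–RetCOR corepressor complex / Incubation: Compound–protein incubation for 5 h at 4 °C / Dosing: compound at 4.8 µM, single dose / Detection: time-resolved FRET / Benchmarks: high control biotin, low control 0.6% DMSO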
HIF act – HIF pathway transcriptional activators, primary screen, cell-based, U2OS HRE-luciferase, luminescence; activation, % at 7.5 µM (by protocol); U2OS HRE-luciferase reporter; normalized: DMSO 0%, desferrioxamine 100%; 0.32% of 300,000 active;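 active means mean activation of at least 10% of the iron chelator positive control signal, with at least half of replicates also reaching 10%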
TROY NFkB inh – inhibitors of TROY-driven NF-kB signaling, primary screen, Q293 LMP1-TROYcd cells, NF-kB luciferase, uHTS; AID 1347056, 2019; 0.98% of 360,000 active; inhibition, % at 10 µM; Q293 LMP1-TROYcd NF-kB luciferase reporter, 4 h;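 active means compounds whose plate-normalised and pattern-corrected inhibition of the luciferase reporter signal at the single screening dose is 50% or more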
EBV LMP1 NFkB – EBV LMP1-driven NF-kappaB luciferase reporter inhibitors, primary screen, cell-based, luminescence, single point. 0.69% of 350,000 active. LMP1-induced NF-kappaB luciferase reporter cells. AID 504558, 2011. inhibition, % at 12.5 µM; in the data active means inhibition above about 41%;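 further: 0% = neutral control wells and 100% = reference inhibitor control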
NR2E3 ag-2 – NR2E3 agonists in two-hybrid cells, primary screen, cell-based, luminescence, CHO-S, Gal4-NCOR/VP16-NR2E3. Photoreceptor-specific nuclear receptor (Homo sapiens), Q9Y5X4. luciferase. inhibition of corepressor binding, % at 3.98 µM. 0.35% of 360,000 active. AID 602229, 2012;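 active means inhibition above the mean of all tested compounds plus 3 SD, cut at about 70% in these data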;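 further: 0% = DMSO with NR2E3 transfected cells and 100% = cells lacking NR2E3 construct; higher means lower luciferase signal from less NR2E3 corepressor binding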
NR2E3 ag confirm – NR2E3 agonist confirmation in cells, cell-based, luminescence, CHO-S two-hybrid. shares compounds with NR2E3 ag-2. CHO-S mammalian two-hybrid NR2E3-NCOR, luciferase luminescence. inhibition, % at 3.98 µM. 51% of 2,300 active. AID 624378, 2012;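 active means average inhibition above a cutoff equal to the mean inhibition of all tested compounds plus one SD, cut at about 70% in these data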;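 further: 0% = DMSO in NR2E3 cells and 100% = DMSO in cells lacking NR2E3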
GAL4-VP16 luc – GAL4-VP16 reporter modulators, confirmation, counter-screen for NR2E3 agonist project, cell-based, luminescence, CHO-S, high throughput | CHO-S GAL4-VP16 luciferase reporter | inhibition, % at 3.98 µM | shares compounds with NR2E3 ag-2 | 29% of 2,300 active;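 active means mean inhibition above a cutoff equal to the average over all tested compounds plus one standard deviation, cut at about 70% in these data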;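 further: luciferase from a UAS reporter driven by GAL4-VP16 transactivation; 0% = DMSO with VP16-transfected cells and 100% = DMSO with cells lacking VP16; higher means less reporter light so more repression of VP16 activity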
* marks the source's active call; other numbers are inactive results; · = no result shown. Shown are actives, neighbours in structure and some others; about 2% of the full set was active somewhere.

SMILES	NR2E3 ag-1	HIF act	TROY NFkB inh	EBV LMP1 NFkB	NR2E3 ag-2	NR2E3 ag confirm	GAL4-VP16 luc
Cc1ccc2nc(N3C(=O)CNC3=S)sc2c1	5	2	-41	-3	49	-172	-190
CCCC(C(=O)NCCC(C)C)N(Cc1ccc(OC)cc1)C(=O)c1snc(C(N)=O)c1N (stereo not drawn)	2	2	-7	-8	13	·	·
CN(CC(=O)Nc1cccc(F)c1)C(=O)c1ccc(N2CCOCC2)c([N+](=O)[O-])c1	3	0	6	-8	9	·	·
Nc1ncnc2c(C3OC(CO)C(O)C3O)c[nH]c12 (stereo not drawn)	·	·	71*	92*	103*	101*	99*
CC(C)OCCCNC(=O)c1cc(-c2cccnc2)nc2ccccc12	3	-2	8	-2	-11	·	·
CC(C)CCNC(=O)CN(Cc1ccco1)C(=O)c1snc(C(N)=O)c1N	-2	0	-23	5	49	4	7
Cc1ccc(NC(=O)c2cc(-c3cc(Cl)ccc3C)n[nH]2)cc1NS(C)(=O)=O	·	·	38	·	-6	·	·
Cc1cc(C(=O)C(C)OC(=O)c2ccc(NC(=O)CC#N)cc2)c(C)n1-c1ccccc1 (stereo not drawn)	2	0	45	15	50	-17	-9
Cc1c(C(=O)Nc2ccc(Oc3ccccc3)cc2)sc2nc3n(c(=O)c12)CCC3	-2	0	27	13	70	87*	54
O=C(c1cc2cc(F)ccc2[nH]1)N1CCc2ccccc21	·	3	-47	-38	-202	·	·
Cc1ccc(NC(=O)COc2ccc(N(C)C(=O)C(C)(C)C)cc2)cc1S(=O)(=O)N1CCCCC1	·	·	39	15	63	0	44
Cc1cccc(C)c1OCc1cc(C(=O)N2CCC(c3ccncc3)CC2)no1	0	2	-50	-3	86*	88*	53
C[C@H]1CN([C@@H](C)CO)C(=O)CCCn2cc(nn2)CO[C@@H]1CN(C)C(=O)Nc1cccc(F)c1	·	·	-17	2	-15	·	·
CCS(=O)(=O)c1ccc(N=Nc2ccc(O)c3ncccc23)c(OC)c1	·	4	39	-14	-27	·	·
CN(CC(=O)Nc1cccc(F)c1)C(=O)CCN1C(=O)C2CC=CCC2C1=O (stereo not drawn)	-1	·	13	2	96*	4	-11
O=C(Nc1nc(-c2cccs2)c(-c2ccccc2)s1)c1ccco1	-2	0	-37	0	-10	·	·
COc1ccc(Cl)cc1NC(=O)CN(C)C(=O)c1ccc(N2CCCCCC2)c([N+](=O)[O-])c1	6	-2	-7	3	70	42	39
CS(=O)(=O)Cc1ccc(C(=O)N(CCc2ccccc2)Cc2ccccc2)cc1	-3	0	-4	3	-7	·	·
COc1ccc(CCN2C(=O)CSC2=Nc2ccc(C(C)C)cc2)cc1OC	2	3	38	21	49	83*	75*
c1ccc(-c2csc3ncnc(NCC4COc5ccccc5O4)c23)cc1 (stereo not drawn)	2	-1	59*	35	91*	98*	89*
COc1ccc(NC(=O)CCc2nc3ccccc3s2)c(OC)c1	4	0	-1	8	13	·	·
O=C1ON=C(c2ccccc2)/C1=C/c1ccccc1	-4	2	12	-1	-20	·	·
O=C(c1cc(COc2cccc3cnccc23)on1)N1CCC(c2ccccc2Cl)C1 (stereo not drawn)	-1	0	54*	6	95*	78*	68
O=C(NCCCNC(=O)c1cnccn1)c1ccc(Cl)c(Cl)c1	-1	2	4	-5	-15	·	·
COc1cccc(N2[C@@H](CC(=O)O)c3ccc(/C=C/C(=O)O)cc3S2(=O)=O)c1	9	0	-15	-6	-26	·	·
SMILES	NR2E3 ag-1	HIF act	TROY NFkB inh	EBV LMP1 NFkB	NR2E3 ag-2	NR2E3 ag confirm	GAL4-VP16 luc
Cc1ccc(COC(=O)CN2C(=O)NC3(CCCCC3C)C2=O)cc1 (stereo not drawn)	·	·	-2	-2	5	·	·
COCC1CCN(Cc2c(C(=O)N3CCc4ccccc4C3)nc3ccc(Cl)cn23)C1 (stereo not drawn)	·	0	0	6	-15	·	·
COc1ccc(OC)c(C2C3=C(COC3=O)Nc3cc4c(cc32)OCO4)c1 (stereo not drawn)	0	0	22	7	59	7	18
COc1ccc(NC(=O)C(C)N=C2NS(=O)(=O)c3ccccc32)cc1S(N)(=O)=O (stereo not drawn)	4	·	2	-1	10	·	·
CCOC(=O)C1CCCN(C(=O)C2CCN(S(=O)(=O)c3c(C)noc3/C=C/c3ccccc3F)CC2)C1 (stereo not drawn)	-2	0	2	-1	-7	·	·
O=C1C=CC(O)(c2cc(=O)c3c(O)cc(O)cc3o2)C=C1	2	-3	27	-65	48	-54	-40
NCC1C2CCC(O2)C1CO (stereo not drawn)	·	·	-10	-6	-7	·	·
O=C1/C(=C/c2cccc([N+](=O)[O-])c2)CCc2ccccc21	1	1	-39	-5	-7	·	·
O=C(Nc1ccccc1C(=O)O)c1ccc(NC(=O)C2CC2)cc1	1	-1	20	20	-16	·	·
Cc1ccccc1-c1nc(-c2cccnc2)no1	2	2	-38	-47	-69	·	·
O=C1CCN(Cc2ccccc2)C=C1c1ccc(Br)cc1	·	·	-12	-2	-17	·	·
Cc1cc(C)c(C(=O)/C=C/c2cccc3ccccc23)c(=O)[nH]1	-1	-2	54*	58*	63	14	31
Cc1ccc(Nc2nc(NCc3ccccc3)nc3ccsc23)c(C)c1	·	·	29	·	57	42	50
Cc1ccccc1NC1=C/C(=N\S(=O)(=O)c2cccs2)c2ccccc2C1=O	5	-7	67*	91*	55	100*	99*
CCOc1ccc(C(=O)N/N=C/c2cccc3cccnc23)cc1	0	1	-69	9	-8	·	·
COc1ccc(NC(=O)CSC(C)c2nc3ccccc3c(=O)[nH]2)cc1 (stereo not drawn)	2	0	-8	10	6	·	·
COc1cnc(-c2ccccn2)nc1Sc1c(Cl)cccc1Cl	1	0	-6	29	91*	24	3
CCN(CC(=O)Nc1ccc(NC(C)=O)cc1)C(=O)C1(c2ccc(Cl)cc2)CCC1	·	·	-23	-1	48	39	-4
Cn1nc(CC(=O)NCc2ccc(C(F)(F)F)cc2)c2ccccc2c1=O	3	0	24	2	67	91*	79*
Cc1ccccc1OCC(=O)NCC(=O)OCc1ccc(Br)cc1	0	-9	-5	-5	-16	·	·
